The record followed here is ChEMBL document CHEMBL4118110, “The identification of inhibitory compounds of Rickettsia prowazekii methionine aminopeptidase for antibacterial applications” (Bioorg Med Chem Lett, 2018).

The experiment is described as follows: Inhibition of Rickettsia prowazekii N-terminal His6-tagged methionine aminopeptidase 1 expressed in Escherichia coli DLB3 Rosetta cells at 10 uM using Met-AMC as substrate preincubated for 1 hr followed by 30 mins incubation after substrate addition measured after 90 mins in presence of MnCl2 by fluorescence assay relative to control. The method in brief: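 Recombinant R. prowazekii MetAP with Mn(II) as the metal cofactor. Met-AMC substrate; release of free AMC is followed by fluorescence (excitation 360 nm, emission 460 nm). Activity is the slope of fluorescence versus time, compared with an uninhibited control.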
With `Nc1nnc(SCCCOc2ccc(Cl)cc2)[nH]1`, the inhibition is 22 to 32%. In the case of `C1=C(c2ccccc2)Nc2ncnn2C1c1ccco1` (configuration not stated) it was 23 to 32%; in that of `O=C(NCc1ccccn1)c1ccc2[nH]c(=O)c(=O)[nH]c2c1`, 36 to 40%; in that of `Cc1ccc(N2C(=O)CC(Sc3nc[nH]n3)C2=O)cc1` (configuration not stated), 40 to 56%.

For the compound `O=c1[nH]c2cc(Cl)ccc2n(Cc2ccccc2)c1=O`, the inhibition fell in the range of 1 to 62%. In the case of `Cc1[nH]nc(C(=O)O)c1-c1ccccc1` it was 2 to 37%; in that of `COc1cc(C=O)ccc1OCc1ccc(C(=O)O)o1`, 36 to 53%. In the case of `COc1ccc(N2C(=O)CCC2=O)cc1S(=O)(=O)Nc1cccc2cccnc12` it was 14 to 36%. In the case of `Cc1n[nH]c(O)c1C1=NCCCCC1`, the inhibition was 4 to 65%.

For `NC(=O)c1ccccc1N`, the inhibition fell in the range of 1 to 33%.

Consider `Cc1ccc(Sc2ccc(C(=O)O)o2)cc1`, for which the inhibition is 27 to 62%.

As for `COc1ccc(OCc2ccc(C(=O)O)o2)cc1`, the inhibition is 1 to 37%. Next, `O=c1c2ccc(-c3ccccn3)nc2[nH]n1-c1ccccc1`: 1 to 55%.

With `O=C(O)c1cnc2ccccc2c1O`, the inhibition fell in the range of 13 to 55%.

Regarding `Nc1n[nH]c(SCCOc2ccccc2)n1`, the inhibition is 28 to 29%. In the case of `c1ccc(-c2nc3ccccc3[nH]2)nc1` it was 1 to 35%.

Regarding `CCc1n[nH]c(SCC(=O)c2ccc(C)c(C)c2)n1`, the inhibition fell in the range of 5 to 38%. As to `NCc1nc(-c2ccc(F)cc2)no1`, the inhibition lay within 62 to 70%. In the case of `COc1ccc(C(=O)CSc2nnc(C)[nH]2)cc1C` it was 16 to 56%; in that of `CCCN1CC(=O)C(c2nc3ccccc3[nH]2)=C1N`, 1 to 31%; in that of `CCc1n[nH]c(SCC(=O)c2cccc([N+](=O)[O-])c2)n1`, 16 to 44%.

In the case of `Nc1nnc(SCC(=O)c2ccc(O)cc2O)[nH]1`, the inhibition was 2 to 19%. In the case of `COc1cccc(-c2nnc(CN)o2)c1` it was 1 to 33%; in that of `Cc1ccc2nc(-c3ccccn3)c(C(=O)O)cc2c1`, 1 to 13%; in that of `Nc1nnc(SCC(=O)OC2CCCCC2)[nH]1`, 60 to 68%. In the case of `CCc1nnc(SCC(=O)c2ccc(C)cc2C)[nH]1` it was 14 to 45%. For the compound `O=C(Nc1ccccc1)C(=O)Nc1ccccc1`, the inhibition lay within 2 to 39%. Next, `O=C(NCCCCl)C(=O)NCCCCl`: 8 to 43%. Regarding `COc1ccc(-c2nnc3c(N)cccn23)cc1`, the inhibition is 13 to 23%.

For `O=C(O)CC(Sc1nnc[nH]1)c1ccc(Cl)cc1` (configuration not stated), the inhibition fell in the range of 54 to 55%. Next, `CC(=O)c1c(O)nc2ccccn12`: 16 to 43%; `Cc1cc(C)c(C(=O)O)c(O)n1`: 44 to 52%; `Nc1nnc(SCc2ccc([N+](=O)[O-])cc2)[nH]1`: 42 to 45%. As to `CN(C)c1cccc(-c2ccc(C(=O)NN)cc2)c1`, the inhibition lay within 29 to 56%. In the case of `c1ccc2[nH]c(C3CCCN3)nc2c1` (configuration not stated) it was 6 to 23%; in that of `CCn1nc(C(=O)O)c2ccccc2c1=O`, 19 to 26%; in that of `O=C(O)c1c(-c2ccccc2)c(-c2ccccc2)n[nH]c1=O`, 33 to 71%. Next, `COc1cccc(-c2cc(C(=O)O)no2)c1`: 31 to 35%; `CCc1nnc(SCC(=O)c2ccc([N+](=O)[O-])cc2)[nH]1`: 75 to 81%; `CN(C)C(=O)CSc1n[nH]c(-c2ccco2)n1`: 1 to 3%.

For the compound `Nc1cccc2c(-c3cccnc3)n[nH]c12`, the inhibition was 16 to 21%. For the compound `Cc1ccc(-c2cc(C(=O)O)nn2C)cc1`, the inhibition lay within 42 to 45%.

With `Cc1ccc(CSc2nnc(N)[nH]2)cc1`, the inhibition is 36%.

In the case of `Cc1ccc(-c2noc(-c3ccccc3N)n2)cc1`, the inhibition lay within 2 to 52%. Next, `CCN1CCN(Cc2ccc(O)c3ncccc23)CC1`: 20 to 39%. As to `Cc1n[nH]c(SCc2ccc([N+](=O)[O-])cc2)n1`, the inhibition was in the range of 1 to 38%. With `Cc1nnc(CN)o1`, the inhibition lay within 13 to 32%. Consider `CCc1nnc(SCC(=O)c2ccc(F)cc2)[nH]1`, for which the inhibition was in the range of 2 to 13%. In the case of `O=Cc1ccc(OCc2ccc(C(=O)O)o2)cc1` it was 40 to 59%. Next, `c1ccc(-c2nc3ccccc3o2)nc1`: 1 to 46%; `Nc1ccccc1-c1nnc2n1CCCCC2`: 5 to 46%. Turning to `COc1ccccc1-c1cc(C(=O)O)no1`, the inhibition fell in the range of 33 to 48%. On to `c1ccc(CSc2n[nH]c(-c3ccco3)n2)cc1`, for which the inhibition fell in the range of 13 to 16%. For the compound `O=C(O)c1ccc(S(=O)(=O)Cl)s1`, the inhibition lay within 2 to 36%. In the case of `S=c1nc(-c2ccccn2)cc[nH]1` it was 32 to 75%; in that of `c1ccn2c(C3CCCNC3)nnc2c1` (configuration not stated), 2 to 47%; in that of `N#Cc1ccccc1CSc1nnc(N)[nH]1`, 27 to 28%. In the case of `O=C(O)c1cc(-c2ccccn2)nc2ccccc12` it was 37 to 55%. Next, `O=C(O)c1ccc(COc2ccc(F)cc2)o1`: 10 to 16%. Regarding `O=C(O)C1CCCN1C(=O)c1ccco1` (configuration not stated), the inhibition lay within 7 to 9%. As for `CC(C)OC(=O)CSc1nnc(N)[nH]1`, the inhibition is 23 to 38%. Next, `CCCCCCSc1nnc(N)[nH]1`: 1 to 3%. In the case of `Cc1c(C(=O)O)sc2ncn(C3CCCCC3)c(=O)c12` it was 17 to 26%; in that of `O=C(O)c1cc(Br)c(Br)s1`, 30 to 64%. In the case of `O=C(O)c1cccnc1-c1ncccc1C(=O)O` it was 13 to 49%; in that of `CCOC(=O)CSc1nnc(N)[nH]1`, 18 to 34%. On to `Cc1cccc2nc(C(=O)O)cn12`, for which the inhibition lay in the range of 38 to 58%. Next, `O=C(O)C(Sc1nnc[nH]1)c1ccccc1` (configuration not stated): 3 to 41%; `NC(=O)c1nc(-c2ccccc2)oc1Cl`: 4 to 59%. Next, `Cc1cc(C)n(-c2ccc(Cl)c(C(=O)O)n2)n1`: 15 to 77%. As for `CCc1nnc(SCC(=O)c2ccc(OC)cc2)[nH]1`, the inhibition is 1 to 22%. Next, `Cc1ccc(C(=O)NN)cc1`: 1 to 34%.

On to `Nc1nnc(SCCOc2ccc(Cl)cc2)[nH]1`, for which the inhibition was 31 to 32%. Next, `O=C(O)c1ccc(-c2ccccc2Cl)s1`: 1 to 48%.

Regarding `COc1ccc(C(=O)CSc2nnc[nH]2)cc1C`, the inhibition fell in the range of 1 to 48%.

`O=C(O)c1cnc2c(ccc3ccccc32)c1O`: the inhibition was 22 to 43%. For the compound `CC(C)(C)c1ccc(OCCSc2nnc(N)[nH]2)cc1`, the inhibition was in the range of 25 to 28%.

Take `CCOC(=O)CSc1n[nH]c(-c2ccco2)n1`: the inhibition fell in the range of 1 to 51%. In the case of `Cc1ccc(-c2ccc(C(=O)O)s2)cc1` it was 4 to 18%; in that of `CCSc1nnc([C@@H]2CCCN2)o1`, 1 to 34%; in that of `Nc1nnc(SCC(=O)OCCCc2ccccc2)[nH]1`, 44 to 62%. Take `Cc1ccc2nc(-c3ccccn3)cc(C(=O)O)c2c1`: the inhibition came to 28%. Next, `CC(=O)Nc1ccc(C(=O)CSc2nnc(C)[nH]2)cc1`: 1 to 39%. Regarding `CC(C)OC(=O)c1ccc(CSc2nnc(N)[nH]2)cc1`, the inhibition lay within 59 to 66%. For `O=C(O)c1ccc(S(=O)(=O)N2CCOCC2)o1`, the inhibition lay in the range of 8 to 67%. With `CCc1nnc(SCC(=O)c2ccc(Cl)cc2)[nH]1`, the inhibition lay within 9 to 23%. Regarding `O=C(O)c1ccc(S(=O)(=O)c2ccccc2)s1`, the inhibition was in the range of 29 to 65%.

With `Cc1cccc(-c2nnc(C(C)N)o2)c1` (configuration not stated), the inhibition fell in the range of 1 to 43%. On to `Cc1ccc(OCCCCSc2nnc(N)[nH]2)cc1`, for which the inhibition lay in the range of 45 to 65%.

Take `Oc1ccc(-c2ccc(F)cc2)nn1`: the inhibition lay within 44 to 66%. In the case of `COc1ccc(OCCSc2n[nH]c(N)n2)cc1` it was 27 to 32%; in that of `Nc1n[nH]c(SCC(=O)c2cccc([N+](=O)[O-])c2)n1`, 8 to 49%; in that of `O=C(O)c1nn(-c2ccccc2)c2c1CCC2`, 45 to 51%.

Consider `O=C(O)c1ccc(-c2cc(Cl)ccc2Cl)o1`, for which the inhibition fell in the range of 1 to 57%.

For the compound `CCc1nnc(SCC(=O)c2ccc(C(C)C)cc2)[nH]1`, the inhibition fell in the range of 9 to 44%.

Consider `Nc1[nH]n(-c2ccccc2)c(=O)c1C1=NCCCCC1`, for which the inhibition lay in the range of 2 to 35%. Next, `O=c1[nH]c2cccc3c2n(c1=O)CCO3`: 24 to 32%; `O=C(O)C1Cc2c([nH]c3ccccc23)CN1` (configuration not stated): 17 to 19%. In the case of `Cc1ccc(OCCCSc2n[nH]c(N)n2)cc1` it was 42 to 51%. Next, `Cc1c(C(=O)O)sc2nc3n(c(=O)c12)CCC3`: 34 to 50%; `O=C(O)c1ccc(Sc2ccc(Br)cc2)o1`: 1 to 48%; `O=C(O)c1ccc(Cn2cnc3ccccc32)o1`: 9 to 23%. Consider `CC(C)N1CC(=O)C(c2nc3ccccc3[nH]2)=C1N`, for which the inhibition fell in the range of 25 to 26%.

For the compound `COCc1nc(=O)c2c(C)c(C(=O)O)sc2[nH]1`, the inhibition was in the range of 2 to 48%.

As to `CCc1nnc(SCC(=O)c2ccccc2)[nH]1`, the inhibition lay in the range of 1 to 40%. Next, `Cc1n[nH]c(SCC(=O)NCCc2ccccc2)n1`: 1 to 18%. Next, `CCc1ccc(NC(=O)CSc2nnc[nH]2)cc1`: 18 to 60%; `COc1ccc(Cl)cc1-c1nnc(S)[nH]1`: 20 to 65%. Next, `Nc1nnc(SCC(=O)Nc2ccc(Cl)cc2)[nH]1`: 19 to 38%; `O=C(O)c1cc(C2CC2)on1`: 28 to 30%; `NNC(=O)C(=O)Nc1ccccc1C(=O)O`: 11 to 63%. Consider `O=C(O)c1ccc(S(=O)(=O)c2ccc(Cl)cc2)o1`, for which the inhibition was 41 to 68%. In the case of `CCCOC(=O)CSc1nnc(N)[nH]1` it was 15 to 36%; in that of `O=C(O)c1ccc(-c2ccc(Cl)c(Cl)c2)o1`, 46 to 51%.

As for `Cc1ccc(SCc2ccc(C(=O)O)o2)cc1`, the inhibition is 4 to 9%. Next, `CN(C)Cc1cc(C(=O)O)no1`: 2 to 60%; `Cc1c(C(=O)O)sc2[nH]c(=S)[nH]c(=O)c12`: 45 to 46%.
